Data on 7 compounds can be found in ChEMBL document CHEMBL3352507, “Preparation and antimalarial activity of a novel class of carbohydrate-derived, fused thiochromans” (Eur J Med Chem, 2014).

For series [1], the system named is Plasmodium falciparum. Put plainly: Antimalarial activity against Plasmodium falciparum FCR3 after 48 hrs by parasite lactate dehydrogenase assay. The following applies: FCR3, 48 h. The format is functional, organism-based. Summed up: (§1)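 Parasite survival read by parasite lactate dehydrogenase (pLDH) assay. Single-concentration prescreen at […]; compounds with 0–15% survival were taken to dose–response. Ten three-fold serial dilutions in triplicate, incubated 48 h in a gassed airtight box, developed with NBT/PES. IC50 from sigmoidal curve of % survival relative to control against log concentration.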

Series [2] is described as follows: Cytotoxicity against human WI38 cells assessed as cell viability at 1 uM after 48 hrs by SRB assay. The format is cell-based, WI-38. The note with it: read-out: Activity. The method in brief: (§2)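 WI-38 fibroblasts (passages 21–50) were seeded at 10 000 cells/well for 24 h, then exposed for 48 h to compound dissolved in DMSO and diluted in medium. Viable cells were fixed with cold 50% trichloroacetic acid and stained with sulforhodamine B. Bound dye was extracted with 10 mM Tris base and read at 540 nm. Viability relative to drug-free cells.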
A general note: The SRB assay estimates cell density from bound dye.

In series [3] the test system is Plasmodium falciparum. Put plainly: Antimalarial activity against Plasmodium falciparum 3D7 after 48 hrs by parasite lactate dehydrogenase assay. The note with it: 3D7, 48 h. It counts as functional, organism-based. The method in brief: as §1
The nature of series [4]: Cytotoxicity against human WI38 cells after 48 hrs by SRB assay. The format is cell-based. The note with it: WI-38, 48 h. Summed up: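 WI-38 human fetal lung fibroblasts (passages 21–50) in EMEM with 10% FBS, 2 mM L-glutamine and gentamicin, at 37 °C and 5% CO2. Seeded at 10 000 cells/well, grown 24 h, then given compound in DMSO diluted in medium to 5 concentrations for 48 h. Cells were fixed with cold 50% TCA and stained with SRB, and dye was read at 540 nm. IC50 by non-linear regression against untreated controls.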

The nature of series [5]: Cytotoxicity against human WI38 cells assessed as cell viability at 10 uM after 48 hrs by SRB assay. It counts as cell-based, WI-38. The note with it: read-out: Activity. Summed up: as §2
Series [6] is described as follows: Cytotoxicity against human WI38 cells assessed as cell viability at 0.01 uM after 48 hrs by SRB assay. The format is cell-based, WI-38. The following applies: read-out: Activity. The method in brief:
as §2

Series [7] can be described thus: Cytotoxicity against human WI38 cells assessed as cell viability at 100 uM after 48 hrs by SRB assay. The format is cell-based, WI-38. The note with it: read-out: Activity. The method in brief:
as §2

The nature of series [8]: Cytotoxicity against human WI38 cells assessed as cell viability at 0.1 uM after 48 hrs by SRB assay. The format is cell-based, WI-38. The following applies: read-out: Activity. Summed up: as §2

With `c1ccc(COC[C@H]2O[C@@H]3c4ccccc4SC[C@@H]3[C@@H](OCc3ccccc3)[C@@H]2OCc2ccccc2)cc1`, the IC50 was 2.05 µM in series [1], 3.46 µM in series [3] and more than 100 µM in series [4]. In addition, the viability at 48 h, 1 µM in series [2] worked out at 97.6%. The viability at 48 h, 10 µM in series [5] worked out at 85%. The viability at 48 h, 0.01 µM in series [6] was 100%. In series [7], the viability at 48 h, 100 µM was determined as 58.1%. The viability at 48 h, 0.1 µM in series [8] was determined as 98.6%.
On to `Cc1ccc2c(c1)[C@H]1O[C@H](COCc3ccccc3)[C@@H](OCc3ccccc3)[C@H](OCc3ccccc3)[C@H]1CS2`, for which the IC50 in series [1] was 3.37 µM; in series [3], more than 100 µM; in series [4], more than 100 µM. In series [2], the viability at 48 h, 1 µM is 97%. In addition, the viability at 48 h, 10 µM in series [5] is 90%. The viability at 48 h, 0.01 µM in series [6] amounted to 97%. Moreover, the viability at 48 h, 100 µM in series [7] is 72.8%. Further, the viability at 48 h, 0.1 µM in series [8] was 96.3%.
`COc1ccc2c(c1)[C@H]1O[C@H](COCc3ccccc3)[C@@H](OCc3ccccc3)[C@H](OCc3ccccc3)[C@H]1CS2`: the IC50 in series [1] is 1.73 µM; in series [3] it was more than 100 µM; in series [4], more than 100 µM. Further, in series [2], the viability at 48 h, 1 µM was 93.8%. In series [5], the viability at 48 h, 10 µM came out at 90.8%. For the same compound, the viability at 48 h, 0.01 µM in series [6] is 97%. In series [7], the viability at 48 h, 100 µM came to 61%. Also, in series [8], the viability at 48 h, 0.1 µM worked out at 95.8%.
On to `Cc1cccc2c1SC[C@@H]1[C@@H](OCc3ccccc3)[C@H](OCc3ccccc3)[C@@H](COCc3ccccc3)O[C@H]21`, for which the half-inhibitory concentration (IC50) was 2.26 µM in series [1], more than 100 µM in series [3] and more than 100 µM in series [4]. In addition, in series [2], the viability at 48 h, 1 µM amounted to 97.5%. Moreover, the viability at 48 h, 10 µM in series [5] came out at 85.4%. Besides, the viability at 48 h, 0.01 µM in series [6] was 103%. The viability at 48 h, 100 µM in series [7] came out at 68.8%. Further, in series [8], the viability at 48 h, 0.1 µM was 99.5%.
For the compound `Cc1ccc2c(c1)[C@H]1O[C@H](COCc3ccccc3)[C@@H](OCc3ccccc3)[C@H](OCc3ccccc3)[C@H]1C[S@+]2[O-]`, the IC50 is 4.11 µM in series [1], more than 100 µM in series [3] and more than 100 µM in series [4]. Besides, the viability at 48 h, 1 µM in series [2] is 99.1%. The viability at 48 h, 10 µM in series [5] stood at 95.9%. Also, the viability at 48 h, 0.01 µM in series [6] was determined as 103%. Moreover, the viability at 48 h, 100 µM in series [7] came to 69.7%. The viability at 48 h, 0.1 µM in series [8] was determined as 101%.
In the case of `COc1ccc2c(c1)[C@H]1O[C@H](COCc3ccccc3)[C@@H](OCc3ccccc3)[C@H](OCc3ccccc3)[C@H]1C[S@+]2[O-]`, the IC50 was 2.62 µM in series [1], 2.75 µM in series [3] and more than 100 µM in series [4]. Moreover, in series [2], the viability at 48 h, 1 µM is 97.4%. Moreover, the viability at 48 h, 10 µM in series [5] turned out to be 95.8%. Also, in series [6], the viability at 48 h, 0.01 µM is 99.8%. Besides, in series [7], the viability at 48 h, 100 µM amounted to 79.9%. Moreover, the viability at 48 h, 0.1 µM in series [8] amounted to 100%.
As for `CC(C)(C)c1ccc2c(c1)[C@H]1O[C@H](COCc3ccccc3)[C@@H](OCc3ccccc3)[C@H](OCc3ccccc3)[C@H]1C[S@+]2[O-]`, the figures for the half-maximal inhibitory concentration (IC50) in series [1], in series [3] and in series [4] were 0.33 µM, 0.3 µM and more than 100 µM, respectively. Besides, the viability at 48 h, 1 µM in series [2] came to 100%. Also, the viability at 48 h, 10 µM in series [5] was 92.8%. In addition, the viability at 48 h, 0.01 µM in series [6] turned out to be 102%. The viability at 48 h, 100 µM in series [7] is 55.9%. For the same compound, the viability at 48 h, 0.1 µM in series [8] was found to be 102%.

Broadly, the IC50 is the concentration at which inhibition is half-maximal. A low value points to greater potency in that assay.
